Shown are actives, neighbours in structure and some others; about 1.9% of the full set was active somewhere.
STEP block: STEP (human) phosphatase inhibition; inhibition, % at 20 µM; 360,000 compounds, 0.25% hits; P54829; recombinant STEP, OMFP fluorogenic substrate, fluorescence;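 active means inhibition at 20 µM, scaled per plate between control wells, above about 37%, limit read from the data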
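Material: STEP (striatal-enriched tyrosine phosphatase) enzyme, cell-free; Compound dosing: 20 µM single dose in 1% DMSO; Technique: fluorescence read at 480 nm ex / 540 nm em; Times: reaction 20 min, ambient temperature; Medium: 50 mM Bis-Tris pH 6.0 with 2.5 mM DTT and 0.005% Tween 20; Also added: OMFP at 25 µM.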
SUMO1 PPI mod: modulators of human SUMO1-mediated protein-protein interactions | 360,000 compounds, 0.33% hits | P63165 | inhibition, % at 20 µM | SUMO1 binding to a labelled peptide, TR-FRET, 1 h; in the data active means inhibition above about 37%
Target sequence (P63165 whole entry, looked up): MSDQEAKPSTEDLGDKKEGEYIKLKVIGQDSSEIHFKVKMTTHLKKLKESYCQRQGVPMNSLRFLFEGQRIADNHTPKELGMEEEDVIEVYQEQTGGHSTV
DNMT1 block: inhibitors of human DNMT1; P26358; DNMT1 molecular beacon, Hinp1I cleavage, fluorescence; inhibition (reported as % activation of signal), % at 10 µM; 360,000 compounds, 0.83% hits; AID 588458; in the data active means inhibition above about 50%
LMPTP inh: blocks human LMPTP phosphatase. P24666. recombinant LMPTP-A, OMFP fluorogenic substrate, fluorescence intensity. inhibition, % at 20 µM. 360,000 compounds, 0.22% hits;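 active means compounds that cut the enzyme signal by at least half of the control window in the single-dose screen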
Target sequence (P24666 whole entry, looked up): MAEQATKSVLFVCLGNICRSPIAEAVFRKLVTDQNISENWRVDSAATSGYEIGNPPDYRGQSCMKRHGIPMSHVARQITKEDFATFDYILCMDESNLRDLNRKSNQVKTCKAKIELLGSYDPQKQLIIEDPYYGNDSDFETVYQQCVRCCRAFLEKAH
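Test system: LMPTP-A phosphatase enzyme; input: 0.625 nM LMPTP-A final; reagent: OMFP substrate, 400 µM final; compound dosing: 20 µM single dose, 3% DMSO; incubation: 50 min dark incubation at room temperature; measured by: endpoint fluorescence intensity from OMFP dephosphorylation; measure: % inhibition relative to no-enzyme and uninhibited control wells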
Scp1 inh: inhibitors of human Scp-1 phosphatase; Q9GZU7; Recombinant Scp1, phosphopeptide, malachite green phosphate absorbance; AID 493091; inhibition, % at 20 µM; 340,000 compounds, 0.88% hits;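 active means inhibition above about 50% at 20 µM, limit read from the data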
Target sequence (Q9GZU7 76-261 limits assumed): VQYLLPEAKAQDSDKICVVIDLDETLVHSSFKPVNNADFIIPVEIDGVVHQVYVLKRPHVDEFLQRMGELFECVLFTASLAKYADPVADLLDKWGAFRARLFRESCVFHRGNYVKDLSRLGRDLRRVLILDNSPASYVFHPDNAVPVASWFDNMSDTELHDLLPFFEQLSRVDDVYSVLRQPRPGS
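Times: enzyme reaction 45 min at room temperature, colour 5 min, stabilisation 30 min. Material: SCP-1 catalytic fragment, aa 76-261. Medium: Acidic Tris acetate buffer with magnesium and detergent. Signal: colorimetric free-phosphate detection, absorbance 630 nm. Read-out basis: % inhibition of SCP-1 phosphate liberation. Reagent: Phosphorylated 17-residue peptide substrate.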
CSN inh: blocks human CSN-mediated cullin deneddylation; Q92905; Purified CSN, SCF-Nedd8-OG deneddylation, fluorescence polarization; inhibition, % at 12.5 µM; 360,000 compounds, 0.38% hits; AID 651999;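 active means pattern-corrected inhibition above about 35%, with an unprinted fluorescence ratio check between 0.5 and 1.5, limit read from the data, passing the limit was not always enough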
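Test system: Human Csn5 produced in HEK293T cells | Compound: 12.5 µM single point | Times: 90 min, room temperature | Signal: Fluorescence polarization readout | Read-out basis: % inhibition of substrate cleavage by Csn5 | Controls: no-enzyme wells high, enzyme-with-substrate wells low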
Scp-1 conf: confirmation of human Scp-1 phosphatase inhibitors; shares compounds with Scp1 inh; recombinant SCP-1 catalytic domain, phosphate release, malachite green absorbance; 2,500 compounds, 61% hits; inhibition, % at 20 µM
Scp-1 MG ctr: counter-screen for Scp-1 inhibitors: colorimetric interference; apparent inhibition (interference), % at 20 µM; shares compounds with Scp1 inh; 2,500 tested, under 10 active; Colorimetric interference counterscreen, malachite green absorbance 630 nm;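 further: compounds added after enzyme reaction finished so only phosphate colour detection is probed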
Scp-1 Tm shift: validation of human Scp-1 inhibitors by thermal shift binding; shares compounds with Scp1 inh; Recombinant SCP1, Sypro Orange thermal shift Tm; thermal shift relative to vanadate control, % at 40 µM; 1,500 compounds, 25% hits; AID 540329;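 active means substances whose mean melting-temperature shift, as a percentage of the reference inhibitor's shift, reaches about 5.3%, limit read from the data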
DNMT1 confirm: DNMT1 inhibition confirmation, single concentration; shares compounds with DNMT1 block; DNMT1 molecular beacon HinP1I cleavage, fluorescence; inhibition, % at 10 µM; 2,300 compounds, 8% hits;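 active means average inhibition of at least 30% in the single-concentration confirmation test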
Beacon interf: beacon fluorescence artifact counter-screen. DNMT1 molecular beacon spectral interference counterscreen, fluorescence 485/520. shares compounds with DNMT1 block. 2,300 compounds, 1% hits. activation (fluorescence interference), % at 10 µM;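 active means activation of at least 30% at 10 µM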;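 further: DNMT1 catalytic domain with a HinP1I cleavage step and a FAM/dabcyl DNA beacon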
STEP inh conf: STEP (human) phosphatase inhibition, single concentration confirmation | shares compounds with STEP block | recombinant STEP, OMFP fluorogenic substrate, fluorescence | inhibition, % at 20 µM | 520 compounds, 32% hits; call rule not given here
Hits are given with their value; n = inactive; x = no result given.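 How the source made its calls, unless noted: active means inhibition of at least 30% at 20 µM; inactive means the rest.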

SMILES	STEP block	SUMO1 PPI mod	DNMT1 block	LMPTP inh	Scp1 inh	CSN inh	Scp-1 conf	Scp-1 MG ctr	Scp-1 Tm shift	STEP inh conf	others
COc1ccc(/C=N/N=C2/NC(=O)C(CC(=O)O)S2)cc1OCc1ccc(Cl)cc1Cl (stereo not drawn)	80	n	n	n	66	n	79	n	n	35
COc1ccc(N(C(C)=O)S(=O)(=O)c2cccs2)cc1	n	n	n	n	n	n	x	x	x	x
O=C(CCc1ccccc1)NNC(=O)c1ccc(NC(=O)c2ccccc2)cc1	42	n	n	61	57	n	74	n	n	95
O=C(O)c1ccc(/C=N/NC(=O)c2cc(-c3ccc4c5c(cccc35)CC4)n[nH]2)cc1	52	n	n	n	76	n	67	n	n	n
N=C1S/C(=C\c2ccc(O)cc2)C(=O)N1c1ccc(F)cc1	78	n	n	69	78	n	52	n	19	12
O=C(NCCN1CCC(n2c(=O)[nH]c3ccccc32)CC1)c1ccccc1Cl	x	n	x	n	x	n	x	x	x	x
O=C(N/N=C/c1cc(Br)c(Br)o1)c1cc2ccccc2o1	56	n	n	n	111	n	61	n	n	n
CCc1ccc(NC(=O)CS(=O)CC(=O)Nc2ccc(N3CCOCC3)cc2)cc1 (stereo not drawn)	72	n	n	63	79	n	88	n	n	n
NC(=O)c1cc2ccccc2o/c1=N\NC(=O)c1ccc(F)cc1	n	n	n	n	n	n	x	x	x	x
O=C(c1ccc(Cl)cc1)c1cccc(O)c1	n	n	n	n	n	n	x	x	x	x
CCOC(=O)C1Nc2ccc(C)cc2C2C=CCC12 (stereo not drawn)	n	n	n	n	n	n	x	x	x	x
CCOc1ccc(C(=O)NCC(=O)N2CCCC2)cc1	n	n	n	n	n	n	x	x	x	x
O=C(N/N=C/C(Br)=C/c1ccccc1)c1ccc([N+](=O)[O-])cc1	88	n	57	78	97	n	84	n	n	n	DNMT1 confirm=n;Beacon interf=n
O=C(N/N=C/c1ccc(OC(=O)c2cccs2)cc1)c1cccc(F)c1	43	n	64	68	95	n	77	n	n	28	DNMT1 confirm=n;Beacon interf=n
CCCCn1c(N)c(-c2nc3ccccc3o2)c2c([N+](=O)[O-])nn(C)c(=O)c21	58	n	87	55	93	n	68	n	n	n	DNMT1 confirm=n;Beacon interf=n
CC(C)(CC(=O)O)CC(=O)Nc1ccc2c(c1)ncn2CCc1ccccc1	n	n	n	n	n	n	x	x	x	x
O=C(O)c1cccc(S(=O)(=O)NCc2cccs2)c1	n	n	n	n	n	n	x	x	x	x
O=[N+]([O-])c1ccc(/C=N/n2c(-c3cccnc3)n[nH]c2=S)cc1	56	n	n	n	60	n	52	n	n	n
O=C(COC(=O)c1cc2c(s1)CCCC2)Nc1ccc(Cl)cn1	n	n	n	n	n	n	x	x	x	x
CC(C)CNC1=C(C(=S)Nc2ccccc2)C(=O)CC(C)(C)C1	n	n	n	n	n	n	x	x	x	x
O=C(N/N=C/c1cccc([N+](=O)[O-])c1)c1ccc(Br)cc1	73	n	n	65	98	n	86	n	n	17
Cc1cc(C(=O)N/N=C/c2ccc(-c3ccc([N+](=O)[O-])cc3Cl)o2)n[nH]1	94	68	n	69	56	46	68	n	8.7	34
CC(=O)Oc1ccc(/C=N\NC(=O)c2cc3c(ccc4ccccc43)o2)cc1	90	n	n	n	92	n	69	n	n	n
O=C(CSc1nc(C(F)(F)F)cc(=O)[nH]1)N1CCCC1	n	n	n	n	n	n	x	x	x	x
CCC(C)N1C(=O)/C(=C/c2c(NCCCOC(C)C)nc3c(C)cccn3c2=O)SC1=S (stereo not drawn)	n	n	n	n	n	n	x	x	x	x
SMILES	STEP block	SUMO1 PPI mod	DNMT1 block	LMPTP inh	Scp1 inh	CSN inh	Scp-1 conf	Scp-1 MG ctr	Scp-1 Tm shift	STEP inh conf	others
Cc1ccc(-n2c(C)nc3oc4ccccc4c(=O)c3c2=O)cc1	49	n	99	61	68	n	61	n	n	85	DNMT1 confirm=n;Beacon interf=n
COc1cc(C(=O)Nc2ccc3c(c2)C(=O)c2ccccc2C3=O)cc(OC)c1OC	74	n	66	n	88	n	42	n	n	n	DNMT1 confirm=n;Beacon interf=n
CN(C)CCCN1C(=O)c2cccc3cccc(c23)C1=O	n	n	n	n	n	n	x	x	x	x
Cn1c(CC(=O)NNC(=O)c2ccc(Cl)nc2)nc2ccccc21	n	n	n	n	n	n	x	x	x	x
CCN(CC(=O)NCc1cccs1)C(=O)c1ccc(NS(=O)(=O)c2ccc(C(C)=O)cc2)cc1	n	n	n	n	n	n	x	x	x	x
COc1cccc2cc(C(=O)NNC(=O)c3ccc(Br)cc3)c(=O)oc12	82	n	n	n	99	110	55	n	n	n
COc1ccc(-n2sc3ccccc3c2=O)cc1	n	n	n	n	x	n	x	x	x	x
O=C(/C=C/c1ccc(Cl)cc1)NC(=S)Nc1ccc(C(=O)O)cc1	92	n	n	67	96	n	88	n	n	50
CC(=O)Oc1ccc(-c2ccc(C(=O)OCC(=O)N(C)CC(=O)Nc3ccccc3Cl)cc2)cc1	n	n	n	n	n	n	x	x	x	x
CC(C)c1onc(C(=O)NCCc2ccccc2)c1[N+](=O)[O-]	n	n	n	n	n	n	x	x	x	x
Cc1csc2c(=O)sc(NC(=O)c3cccs3)nc12	95	n	n	69	97	n	63	n	n	n
Cn1c(=O)c2[nH]c(-c3ccc(S(=O)(=O)O)cc3)nc2n(C)c1=O	n	n	n	n	n	n	x	x	x	x
NC(=O)c1cc2ccccc2o/c1=N\NC(=O)c1ccccc1O	99	n	n	75	103	n	79	n	n	90
